Compound activity from PubChem BioAssay.
CHOP inh: inhibitors of CHOP promoter induction, primary screen, cell-based, unfolded protein response, luciferase reporter | CHO-K1 CHOP-promoter luciferase, tunicamycin-induced, 15-18 h | inhibition, % at 10 µM | 220,000 tested, 3.8% active | AID 2732, 2010;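 active means compounds that reduced the stress-induced luciferase reporter signal by more than about 70% of percent inhibition, limit read from the data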;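 further: 0% = tunicamycin plus vehicle and 100% = wells without tunicamycin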
ANO1 block: TMEM16A chloride channel inhibitors, primary screen, cell-based, HTS; 310,000 tested, 1.2% active; HEK293 TMEM16A/YFP iodide influx fluorescence, ionomycin; normalized B-score (activity score, 25-100; higher = stronger inhibition) at 10 µM; Anoctamin-1 (Mus musculus), Q8BHY3;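 active means ratio plate-corrected score three or more library SD toward inhibition, starting fluorescence score within five deviations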;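 further: score derived from kinetic fluorescence span divided by baseline fluorescence per well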
Target sequence (Q8BHY3 whole entry, looked up): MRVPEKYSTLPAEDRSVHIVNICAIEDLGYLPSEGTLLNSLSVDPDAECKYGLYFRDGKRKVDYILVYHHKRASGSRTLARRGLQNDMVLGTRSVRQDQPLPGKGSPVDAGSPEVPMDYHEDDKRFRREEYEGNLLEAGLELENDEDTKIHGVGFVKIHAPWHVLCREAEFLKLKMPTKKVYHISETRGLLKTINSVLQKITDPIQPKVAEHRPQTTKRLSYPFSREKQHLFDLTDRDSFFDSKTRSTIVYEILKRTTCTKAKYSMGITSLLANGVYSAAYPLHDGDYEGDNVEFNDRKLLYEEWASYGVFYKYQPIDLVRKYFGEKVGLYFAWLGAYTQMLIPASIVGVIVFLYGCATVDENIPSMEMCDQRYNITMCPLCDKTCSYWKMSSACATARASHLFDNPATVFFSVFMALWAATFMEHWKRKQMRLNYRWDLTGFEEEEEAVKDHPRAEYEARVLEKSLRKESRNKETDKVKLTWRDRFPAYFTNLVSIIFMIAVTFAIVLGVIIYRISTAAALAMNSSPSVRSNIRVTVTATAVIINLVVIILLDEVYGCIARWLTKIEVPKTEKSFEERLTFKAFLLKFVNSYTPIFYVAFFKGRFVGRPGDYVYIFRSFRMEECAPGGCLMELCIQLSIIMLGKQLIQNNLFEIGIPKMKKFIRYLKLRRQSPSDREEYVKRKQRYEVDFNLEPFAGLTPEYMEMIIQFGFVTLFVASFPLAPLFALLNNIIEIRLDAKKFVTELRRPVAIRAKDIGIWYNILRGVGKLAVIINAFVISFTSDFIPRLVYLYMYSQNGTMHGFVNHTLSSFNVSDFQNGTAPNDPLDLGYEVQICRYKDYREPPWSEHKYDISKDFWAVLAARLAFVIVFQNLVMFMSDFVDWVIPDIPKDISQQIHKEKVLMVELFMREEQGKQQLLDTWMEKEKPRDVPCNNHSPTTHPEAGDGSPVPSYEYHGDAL
TMEM16A act: TMEM16A chloride channel activators or potentiators, primary screen, cell-based, HTS; Anoctamin-1 (Mus musculus), Q8BHY3; HEK293 TMEM16A/YFP-H148Q/I152L, iodide quench fluorescence; stronger effect = lower value; B-score at 10 µM; 340,000 tested, 0.3% active;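 active means fluorescence-ratio B-score plate-corrected deviation score at least 3 library SD below zero, with starting fluorescence score within 5 deviations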;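 further: channel opened by trigger with iodide after compound preincubation; score built on the fluorescence ratio of max minus min over baseline; more negative score means more quench and so TMEM16A activation or potentiation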
CHOP UPR activ: activators of apoptotic CHOP UPR arm, primary screen, cell-based, CHO-CHOP luciferase reporter, luminescence, uHTS. UPR activation; percent of tunicamycin response over DMSO baseline. activation, % at 10 µM. 330,000 tested, 0.34% active;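 active means at 10 µM dose, activation of 40% or more, normalized to positive control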;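 further: 100% = tunicamycin at 10 µg/mL and 0% = DMSO alone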
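measured by = luciferase luminescence | assay system = CHO-CHOP cells, stable luciferase reporter of PERK-eIF2a-CHOP signalling | amount = 500 reporter cells seeded per well | timing = 6 h compound exposure at 37 °C after overnight seeding | controls = positive tunicamycin 10 µg/mL, negative DMSO alone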
UPR XBP1 act: activators of adaptive XBP1 UPR arm, primary screen, cell-based, CHO-XBP1 luciferase reporter, luminescence, uHTS; 330,000 tested, 0.33% active; activation, % at 20 µM; AID 463104, 2010; IRE1-XBP1 UPR activation; percent of tunicamycin response, DMSO as zero;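 active means versus positive control, 20 µM dose yields 30% or more activation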;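 further: 100% = tunicamycin at 10 µg/mL and 0% = DMSO only wells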
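Material: CHO-XBP1 cells stably carrying IRE1-XBP1-driven luciferase reporter / Amount: 1000 cells per well / Compound: 20 µM, 1% DMSO / Times: 6 h treatment, 37 °C / Detection: luciferase luminescence / Measure: % activation of reporter signal versus tunicamycin and DMSO controls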
Hep lipid drop: inhibitors of hepatocyte lipid droplet formation, primary screen, imaging, high-throughput imaging, BODIPY stain. inhibition, % at 6.5 µM. 240,000 tested, 0.4% active. AML12 mouse hepatocytes, oleate lipid droplets. AID 1656, 2009;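 active means lipid droplet intensity inhibited by at least 50%, with more than 500 cells counted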
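Test system: AML12 mouse liver cells; schedule: overnight exposure; technique: high-content imaging of BODIPY-stained droplets and DAPI nuclei; read-out: % inhibition of corrected integrated BODIPY droplet signal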
CHOP UPR conf: activators of apoptotic CHOP UPR arm, confirmation, cell-based, CHO-CHOP luciferase reporter, single concentration | shares compounds with CHOP UPR activ | CHO-CHOP cells, CHOP-luciferase reporter luminescence; percent of tunicamycin response, DMSO as zero | activation, % at 10 µM | 1,000 tested, 64% active; in the data active means activation above about 33%;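 further: 0% = DMSO wells and 100% = tunicamycin 10 µg/mL wells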
Numbers without * were called inactive. This is a sample that favours compounds with a hit; in the whole collection about 4.2% have one here.

Results for CCOC(=O)N1CCN(Cc2ccc(O)c3ncccc23)CC1 ?
CHOP inh: 7; ANO1 block: inactive; CHOP UPR activ: 62*; UPR XBP1 act: 25; Hep lipid drop: 2; CHOP UPR conf: 78*

How did c1ccc(-c2nc(N3CCCCCC3)c3ccccc3n2)nc1 do in these assays?
ANO1 block: inactive; TMEM16A act: inactive; CHOP UPR activ: 82*; UPR XBP1 act: 0; CHOP UPR conf: 31

Results for C=CCSC(=C(C#N)C#N)c1cc2c([nH]1)CCCC2 ?
CHOP inh: 63; ANO1 block: 100*; TMEM16A act: inactive; CHOP UPR activ: 43*; UPR XBP1 act: -5; Hep lipid drop: -5; CHOP UPR conf: 55*

Results for O=C(c1ccco1)N1CCN(C(=O)c2cnn3c2NC(c2cccs2)CC3C(F)(F)F)CC1 (stereo not given) ?
CHOP inh: 36; ANO1 block: inactive; TMEM16A act: inactive; CHOP UPR activ: 0; UPR XBP1 act: -3; Hep lipid drop: -6

How did C/C(=N/NC(=O)c1ccc(C(C)(C)C)cc1)c1ccccn1 do in these assays?
ANO1 block: inactive; TMEM16A act: inactive; CHOP UPR activ: 556*; UPR XBP1 act: 0; CHOP UPR conf: 372*

How did O=C1C2CC=CCC2C(=O)N1c1ccc(NCCc2cccc(F)c2)c([N+](=O)[O-])c1 (stereo not given) do in these assays?
CHOP inh: 26; ANO1 block: inactive; TMEM16A act: inactive; CHOP UPR activ: 1; UPR XBP1 act: -2; Hep lipid drop: -4

Results for COc1ccc(C2Nc3ccccc3NC3=C2C(=O)CC(C)(C)C3)cc1O (stereo not given) ?
ANO1 block: inactive; TMEM16A act: inactive; UPR XBP1 act: -5; Hep lipid drop: 2; CHOP UPR conf: -1

What do the screens show for `Cc1ccc(C2CC2c2n[nH]c(=S)n2-c2cccc(Cl)c2)cc1` (stereo not given)?
CHOP inh: -17; ANO1 block: inactive; TMEM16A act: inactive; CHOP UPR activ: 1; UPR XBP1 act: 0; Hep lipid drop: -2

Results for O=[N+]([O-])c1ccccc1CN1CCN(Cc2c[nH]c3ccccc23)CC1 ?
CHOP inh: -77; ANO1 block: inactive; CHOP UPR activ: 49*; UPR XBP1 act: 17; Hep lipid drop: -12; CHOP UPR conf: 21

Results for CS(=O)(=O)c1nc(-c2ccccc2)cc(-c2ccccc2)c1C#N ?
CHOP inh: 5; ANO1 block: inactive; TMEM16A act: inactive; CHOP UPR activ: 68*; UPR XBP1 act: 10; CHOP UPR conf: 47*

How did CC(C)C1Nc2ccc(S(N)(=O)=O)cc2C2C=CCC21 (stereo not given) do in these assays?
CHOP inh: 5; ANO1 block: inactive; TMEM16A act: inactive; CHOP UPR activ: -1; UPR XBP1 act: -1; Hep lipid drop: -13

What do the screens show for `CC(C)(C)c1ccc2c(c1)OC(C(=O)N/N=C/c1ccc([N+](=O)[O-])o1)CO2` (stereo not given)?
CHOP inh: 14; ANO1 block: inactive; TMEM16A act: inactive; CHOP UPR activ: 81*; UPR XBP1 act: 2; CHOP UPR conf: 0

How did CCn1c(-c2ccccc2)c(C(=O)CCl)c2ccccc21 do in these assays?
CHOP inh: 105*; ANO1 block: inactive; TMEM16A act: inactive; CHOP UPR activ: 77*; UPR XBP1 act: 7; Hep lipid drop: -15; CHOP UPR conf: 110*

Results for CC(C)N1C/C(=C/c2ccsc2)C(=O)/C(=C/c2ccsc2)C1 ?
CHOP inh: 66; ANO1 block: inactive; TMEM16A act: inactive; CHOP UPR activ: 95*; UPR XBP1 act: 1; Hep lipid drop: -3; CHOP UPR conf: 91*

How did O=S(=O)(Nc1cccc2cccnc12)c1ccccc1 do in these assays?
ANO1 block: inactive; TMEM16A act: inactive; CHOP UPR activ: 368*; UPR XBP1 act: -9; Hep lipid drop: -15; CHOP UPR conf: 58*

How did CC1=C(C#N)C(/C=N/OCc2ccc(F)cc2Cl)CC(=O)N1 (stereo not given) do in these assays?
CHOP inh: 26; ANO1 block: inactive; TMEM16A act: inactive; CHOP UPR activ: 1; UPR XBP1 act: -2; Hep lipid drop: -1

Results for O=C(CNc1cccc(S(=O)(=O)N2CCCC2)c1)Nc1cccc(C(F)(F)F)c1 ?
TMEM16A act: inactive; CHOP UPR activ: 3; UPR XBP1 act: -3

How did O=C(NCCc1ccccc1)c1coc(=O)c(Br)c1 do in these assays?
ANO1 block: inactive; CHOP UPR activ: 105*; UPR XBP1 act: -8; Hep lipid drop: -2; CHOP UPR conf: 73*

How did Nc1ccccc1C(=O)NC1CCCNC1=O (stereo not given) do in these assays?
ANO1 block: inactive; TMEM16A act: inactive; CHOP UPR activ: 2; UPR XBP1 act: -1

What do the screens show for `O=C(CSc1ccccn1)Nc1nonc1[N+](=O)[O-]`?
ANO1 block: inactive; TMEM16A act: inactive; CHOP UPR activ: 85*; UPR XBP1 act: -6; Hep lipid drop: -4; CHOP UPR conf: 42*

What do the screens show for `Cc1ccc(-c2csc(NC(=O)c3cc([N+](=O)[O-])ccc3N3CCOCC3)n2)cc1`?
CHOP inh: -6; ANO1 block: inactive; TMEM16A act: inactive; CHOP UPR activ: 2; UPR XBP1 act: -2; Hep lipid drop: 21

Results for Oc1ccc(C=NNC(=S)Nc2cccnc2)nc1 ?
TMEM16A act: inactive

Results for O=C(/C=C/c1ccc(Cl)cc1)c1ccc([N+](=O)[O-])o1 ?
ANO1 block: inactive; TMEM16A act: inactive; CHOP UPR activ: 69*; UPR XBP1 act: -6; CHOP UPR conf: 22

How did COc1ccc(N2C(=O)C(Cl)=C(Oc3cccc(OC)c3)C2=O)cc1 do in these assays?
CHOP inh: 106*; ANO1 block: inactive; TMEM16A act: inactive; CHOP UPR activ: 94*; UPR XBP1 act: -6; Hep lipid drop: 24; CHOP UPR conf: 31

Results for O=c1[nH]c(SCc2ccccc2Cl)nc2c1CCC2 ?
CHOP inh: 41; ANO1 block: inactive; TMEM16A act: inactive; CHOP UPR activ: -1; UPR XBP1 act: 3; Hep lipid drop: -22
